Test results from ChEMBL document CHEMBL1177683, “Synthesis and pharmacological evaluation of pyrazine N-acylhydrazone derivatives designed as novel analgesic and anti-inflammatory drug candidates” (2010).
The source made the active and inactive calls. The rule behind the calls is not given here.

Experiments:
Mus musculus [1] = assay: Antiedematogenic activity in Swiss mouse assessed as inhibition of capsaicin-induced ear edema at 100 umol/kg, po administered 40 mins before capsaicin challenge measured after 30 mins relative to control
Mus musculus [2] = assay: Analgesic activity against formalin-induced acute pain in Swiss mouse assessed inhibition of nociception at 100 umol/kg, po administered 40 mins before formalin challenge measured for 15 to 30 mins relative to control; format: functional
Procedure, shortened: (§1)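 Mice, 6 per group, received 20 µL of 2.5% formalin (0.92% formaldehyde in saline) into the ventral surface of the right hind paw. Dosing was 100 µmol/kg po in arabic gum vehicle (10 mL/kg), 40 min beforehand. Time spent licking the injected paw was recorded over 0–5 min (neurogenic phase) and 15–30 min (inflammatory phase). Data are mean ± S.E.M., ANOVA/Dunnett versus vehicle.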

Mus musculus [3] = assay: Antinociceptive activity in Swiss mouse assessed as inhibition of acetic acid-induced abdominal constrictions at 100 umol/kg, po administered 40 mins before acetic acid challenge measured for 25 mins relative to control; format: functional; conditions: Abdomen
Procedure, shortened: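 Mice were dosed at 100 µmol/kg po in arabic gum (10 mL/kg), 40 min before 0.6% v/v acetic acid ip (0.1 mL/10 g). Writhes (abdominal contraction, pelvic rotation, hind-limb extension) were counted for 20 min starting 5 min post-injection. Results are expressed as % inhibition versus vehicle controls. Groups of 6 (control 10), ANOVA/Dunnett.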

Mus musculus [4] = assay: Antiedematogenic activity in Swiss mouse assessed as decrease of capsaicin-induced ear edema weight at 100 umol/kg, po administered 40 mins before capsaicin challenge measured after 30 mins relative to control; parameters: scale not given: the % may be the effect or the level left
Mus musculus [5] = assay: Analgesic activity in Swiss mouse assessed as increase in latency of paw licking at 100 umol/kg, po after 60 mins measured for 60 seconds by hot plate test (reference value: 4.9 +/- 0.5 seconds); format: functional
Mus musculus [6] = assay: Analgesic activity in Swiss mouse assessed as increase in latency of paw licking at 100 umol/kg, po after 90 mins measured for 60 seconds by hot plate test (reference value: 5.9 +/- 0.8 seconds); format: functional
Mus musculus [7] = assay: Analgesic activity in Swiss mouse assessed as increase in latency of paw licking at 100 umol/kg, po after 120 mins measured for 60 seconds by hot plate test (reference value: 5.6 +/- 0.5 seconds); format: functional
Mus musculus [8] = assay: Analgesic activity in Swiss mouse assessed as increase in latency of paw licking at 100 umol/kg, po after 150 mins measured for 60 seconds by hot plate test (reference value: 5.1 +/- 0.4 seconds); format: functional
Mus musculus [9] = assay: Analgesic activity against formalin-induced acute pain in Swiss mouse assessed as decrease of time spent in paw licking at 100 umol/kg, po administered 40 mins before formalin challenge measured for 15 to 30 mins; format: functional, organism-based
Procedure, shortened: as §1

Mus musculus [10] = assay: Analgesic activity against formalin-induced acute pain in Swiss mouse assessed as decrease of time spent in paw licking at 100 umol/kg, po administered 40 mins before formalin challenge measured for 0 to 5 mins; format: functional, organism-based
Procedure, shortened: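 Male or female adult Swiss mice (20–30 g, 6–8 weeks), groups of 6, dosed orally in arabic gum vehicle (10 mL/kg) 40 min before 20 µL of 2.5% formalin (0.92% formaldehyde in saline) into ventral surface of right hind paw. Paw-licking time recorded 0–5 min (neurogenic phase) after injection; mean ± S.E.M. versus vehicle controls, ANOVA with Dunnett test.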

Rattus norvegicus [11] = assay: Antiinflammatory effect in complete Freund's adjuvant-induced Wistar rat arthritis model assessed as inhibition of paw edema at 100 umol/kg, po daily once administered on day 14 post adjuvant challenge measured on day 21 post adjuvant challenge; format: functional, organism-based
Procedure, shortened: (§2)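 Wistar rats (130–170 g) received 0.1 mL complete Freund's adjuvant into the right paw. On day 13, arthritic rats were grouped (n=6) with matched scores. Dosing was 100 µmol/kg po daily from day 14 to 21, with arabic gum vehicle (10 mL/kg) for controls. Paw volume was measured by […] on days 1 and 14–21. Data are mean ± S.E.M., ANOVA/Dunnett.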

Rattus norvegicus [12] = assay: Antiinflammatory effect in complete Freund's adjuvant-induced Wistar rat arthritis model assessed as inhibition of paw edema at 100 umol/kg, po daily once administered on day 14 post adjuvant challenge measured on day 17 post adjuvant challenge; format: functional, organism-based
Procedure, shortened: as §2

Rattus norvegicus [13] = assay: Antiinflammatory effect in complete Freund's adjuvant-induced Wistar rat arthritis model assessed as inhibition of paw edema at 100 umol/kg, po daily once administered on day 14 post adjuvant challenge measured on day 16 post adjuvant challenge; format: functional, organism-based
Procedure, shortened: as §2

SMILES	inhibition in vivo at 100 µmol/kg (Mus musculus [1]) [%]	inhibition in vivo at 100 µmol/kg (Mus musculus [2]) [%]	inhibition in vivo at 100 µmol/kg (Mus musculus [3]) [%]	Activity (Mus musculus [4]) [%]	Time (Mus musculus [5]) [s]	Time (Mus musculus [6]) [s]	Time (Mus musculus [7]) [s]	Time (Mus musculus [8]) [s]	Activity (Mus musculus [9])	Activity (Mus musculus [10])	Activity (Rattus norvegicus [11])	Activity (Rattus norvegicus [12])	Activity (Rattus norvegicus [13])
O=C(N/N=C/c1ccc2ccccc2c1)c1cnccn1	35.4	68	68.4	37.8	2.8	3.5	4.4	4.5					
COc1ccc(/C=N/NC(=O)c2cnccn2)cc1OC	49.6	29.1	73.6	29.5	4.8	4.2	6.3	3.8					
O=C(N/N=C/c1c2ccccc2cc2ccccc12)c1cnccn1	54.7	45.8	33.6	26.5	3.7	6.2	5.6	6.6					
O=C(N/N=C/c1ccccn1)c1cnccn1	44.9	56.4	75.5	32.2	2.4	4.4	4.5	3	Active				
O=C(N/N=C/c1ccc(F)cc1)c1cnccn1	33.1	72.3	74.5	39.1	4.6	5.4	4.8	3.1	Active				
O=C(N/N=C/c1ccncc1)c1cnccn1	32.3	58.4	40.4	45.7	3.5	3.2	5.4	4.5	Active				
O=C(N/N=C/c1ccc(-c2ccccc2)cc1)c1cnccn1	47.7	46.9	57.3	32.9	2.7	3.5	4	4.5	Active				
COc1cc(/C=N/NC(=O)c2cnccn2)ccc1O	63.5	31.8	47	21.3	2.6	3.2	3.4	4.4					
O=C(N/N=C/c1ccc(C(F)(F)F)cc1)c1cnccn1	48.3	27.7	54.5	30.2	3.1	3.9	2.4	4					
CC(C)(C)c1cc(/C=N/NC(=O)c2cnccn2)cc(C(C)(C)C)c1O	32.3	26.8	71.6	39.5	2.7	3.4	3.4	5.4					
O=C(N/N=C/c1cc(=O)c2ccccc2o1)c1cnccn1	55.3	52.7	86.3	26.1	2.5	3.5	6.2	4.2	Active				
COc1ccc2c(c1)c(CC(=O)O)c(C)n2C(=O)c1ccc(Cl)cc1 [INDOMETHACIN]	49.3	39	73.1	29.7									
CC(C)c1ccc(/C=N/NC(=O)c2nc3ccccc3nc2-c2ccccc2)cc1	47.5	66.5	77.3	30.7	4.6	5	5.4	4.3					
O=C(N/N=C/c1ccccc1)c1cnccn1	30.5	60.8	42.4	40.6	4.4	4.2	4	5.2	Active				
O=C(N/N=C/c1ccc([N+](=O)[O-])cc1)c1cnccn1	41.9	44.4	40.4	34	3.1	5.4	4.9	4.9	Active				
COc1ccc(/C=N/NC(=O)c2cnccn2)cc1O	27	14.7	64.8	42.8	2	4	1.9	4.7					
Cc1ccc(-c2cc(C(F)(F)F)nn2-c2ccc(S(N)(=O)=O)cc2)cc1 [CELECOXIB]	56.4	68.4	56.9	25.5	5.5	5.7	4.4	3.8					
CC(C)c1ccc(/C=N/NC(=O)c2cnccn2)cc1	46.6	66.5	67.6	31.2	3.3	4.7	5.2	4.6	Active				
O=C(N/N=C/c1ccc(O)cc1)c1cnccn1	42.3	16.7	61.4	33.7	3.1	3.4	5.3	4					
O=C(N/N=C/c1ccccc1O)c1cnccn1	42	16.2	73.1	33.9	4	5.2	6.4	5.2		Active			
COc1cc(/C=N/NC(=O)c2cnccn2)cc(OC)c1OC	70	86	97.1	17.6	4	4.8	4.3	5.3	Active		Active	Active	Active
O=C(N/N=C/c1ccc2c(c1)OCO2)c1cnccn1	44.7	46.7	78.2	32.3	2.4	3	4.4	3.2	Active				
O=C1CCC(N2C(=O)c3ccccc3C2=O)C(=O)N1 (configuration not stated) [THALIDOMIDE]	25.2	66.7	73.3	46.6	4.8	7.5	6.8	5.9			Active	Active	Active
